≈ marks a conversion by molar mass, not a printed value. Calls of active or inactive are those of the source. The rule behind the calls is not given here.
Assays:
Human betaherpesvirus 5 [1] = test: Antiviral activity against acyclovir-resistant HCMV with DNA polymerase mutant in HEL cells assessed as reduction of virus-induced cytopathogenicity; assay type: functional, organism-based; conditions: Human betaherpesvirus 5, HEL
Procedure, shortened: (§1)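 Resistant mutants raised in vitro by serial passage of HCMV AD-169 under rising drug concentrations. Confluent HEL fibroblasts infected at 100 PFU/well for 2 h, then the inoculum was removed. Cells were kept with serial compound concentrations in duplicate for 7 days at 37 °C. After ethanol fixation, cytopathicity was scored microscopically. EC50 is the concentration halving virus-induced cytopathicity.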

Human betaherpesvirus 5 [2] = test: Antiviral activity against foscarnet-resistant HCMV with DNA polymerase mutant in HEL cells assessed as reduction of virus-induced cytopathogenicity; assay type: functional, organism-based; conditions: Human betaherpesvirus 5, HEL; procedure, shortened: as §1
Human betaherpesvirus 5 [3] = test: Antiviral activity against (S)-3-hydroxy-2-phosphonomethoxypropyl cytosine-resistant HCMV with DNA polymerase mutant in HEL cells assessed as reduction of virus-induced cytopathogenicity; assay type: functional, organism-based; conditions: Human betaherpesvirus 5, HEL; procedure, shortened: as §1
Human betaherpesvirus 5 [4] = test: Antiviral activity against HCMV 521 with […] and DNA polymerase mutation in HEL cells assessed as reduction of virus-induced cytopathogenicity; assay type: functional, organism-based; conditions: Human betaherpesvirus 5, HEL
Procedure, shortened: (§2)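 Drug-resistant HCMV clinical isolates from immunocompromised patients, carrying UL97 and/or DNA polymerase mutations. Confluent HEL fibroblasts infected at 100 PFU/well for 2 h, then residual virus was removed. Medium with serial compound concentrations added in duplicate for 7 days at 37 °C. After ethanol fixation, cytopathicity was scored microscopically. EC50 is the concentration reducing cytopathicity by 50%.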

Human betaherpesvirus 5 [5] = test: Antiviral activity against ganciclovir-resistant HCMV with DNA polymerase mutant in HEL cells assessed as reduction of virus-induced cytopathogenicity; assay type: functional, organism-based; conditions: Human betaherpesvirus 5, HEL; procedure, shortened: as §1
Human betaherpesvirus 5 [6] = test: Antiviral activity against (S)-3-hydroxy-2-phosphonomethoxypropyl adenine-resistant HCMV with DNA polymerase mutant in HEL cells assessed as reduction of virus-induced cytopathogenicity; assay type: functional, organism-based; conditions: Human betaherpesvirus 5, HEL; procedure, shortened: as §1
Human betaherpesvirus 5 [7] = test: Antiviral activity against HCMV 530 with […] and DNA polymerase mutation in HEL cells assessed as reduction of virus-induced cytopathogenicity; assay type: functional, organism-based; conditions: Human betaherpesvirus 5, HEL; procedure, shortened: as §2
Human betaherpesvirus 5 [8] = test: Antiviral activity against HCMV 6 with […] mutation in HEL cells assessed as reduction of virus-induced cytopathogenicity; assay type: functional, organism-based; conditions: Human betaherpesvirus 5, HEL; procedure, shortened: as §2
[9] = molecular target: T1, DNA polymerase (Human herpesvirus 5) (UniProt A6BMM6); test: Inhibition of HCMV UL54-encoded DNA polymerase at 5 to 7.5 uM after 60 mins; conditions: Human betaherpesvirus 5
T1 sequence (whole entry): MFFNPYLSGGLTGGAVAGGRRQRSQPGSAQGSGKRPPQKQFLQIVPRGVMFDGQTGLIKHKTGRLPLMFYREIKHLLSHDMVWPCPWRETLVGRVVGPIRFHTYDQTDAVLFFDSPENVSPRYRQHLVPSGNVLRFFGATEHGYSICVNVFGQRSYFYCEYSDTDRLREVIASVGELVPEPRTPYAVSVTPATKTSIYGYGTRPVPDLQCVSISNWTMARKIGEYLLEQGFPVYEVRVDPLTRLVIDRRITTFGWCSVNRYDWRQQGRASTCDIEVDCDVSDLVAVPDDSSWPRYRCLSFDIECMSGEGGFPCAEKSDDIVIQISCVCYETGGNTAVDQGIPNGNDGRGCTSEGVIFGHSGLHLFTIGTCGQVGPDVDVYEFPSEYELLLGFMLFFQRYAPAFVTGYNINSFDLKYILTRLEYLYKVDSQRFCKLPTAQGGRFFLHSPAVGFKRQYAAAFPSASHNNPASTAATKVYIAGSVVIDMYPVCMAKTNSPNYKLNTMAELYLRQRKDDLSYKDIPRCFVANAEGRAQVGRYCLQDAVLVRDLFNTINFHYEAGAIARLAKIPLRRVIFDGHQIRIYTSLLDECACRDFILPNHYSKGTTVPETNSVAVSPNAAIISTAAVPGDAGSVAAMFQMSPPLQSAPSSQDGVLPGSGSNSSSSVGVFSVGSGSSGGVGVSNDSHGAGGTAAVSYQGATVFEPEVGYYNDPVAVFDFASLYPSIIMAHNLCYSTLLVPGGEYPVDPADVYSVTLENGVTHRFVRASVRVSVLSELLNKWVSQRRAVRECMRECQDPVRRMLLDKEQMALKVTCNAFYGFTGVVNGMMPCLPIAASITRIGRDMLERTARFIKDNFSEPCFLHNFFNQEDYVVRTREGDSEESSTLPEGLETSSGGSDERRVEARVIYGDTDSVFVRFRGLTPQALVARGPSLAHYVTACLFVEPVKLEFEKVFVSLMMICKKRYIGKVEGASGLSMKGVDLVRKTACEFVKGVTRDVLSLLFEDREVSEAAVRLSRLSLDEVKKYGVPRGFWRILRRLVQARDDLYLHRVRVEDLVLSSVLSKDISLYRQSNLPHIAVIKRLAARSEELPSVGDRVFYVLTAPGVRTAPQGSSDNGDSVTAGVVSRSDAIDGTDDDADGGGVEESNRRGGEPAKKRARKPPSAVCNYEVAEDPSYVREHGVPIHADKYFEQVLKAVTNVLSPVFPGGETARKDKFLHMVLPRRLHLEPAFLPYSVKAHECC

Human betaherpesvirus 5 [10] = test: Antiviral activity against HCMV in HEL cells assessed as reduction of virus-induced cytopathogenicity administered at 56 hrs post infection; assay type: functional, organism-based
Procedure, shortened: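 Time-of-addition: confluent HEL cultures were infected with about 100 PFU/well of HCMV Davis. Compound dilutions were added at 0 h or at later time points post infection, with one plate set per time point. Seven days after infection, plates were ethanol-fixed and Giemsa-stained. Antiviral effect was scored microscopically and EC50 calculated.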

Human betaherpesvirus 5 [11] = test: Antiviral activity against HCMV AD169 in HEL cells assessed as reduction of virus-induced cytopathogenicity after 7 days; assay type: functional, organism-based; conditions: Human betaherpesvirus 5, AD169, HEL, 168 h
Procedure, shortened: (§3)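 Confluent HEL fibroblasts were infected with strain AD-169 or Davis at 100 PFU/well. After 2 h, residual virus was removed and medium with serial compound concentrations was added, in duplicate. Plates were held 7 days at 37 °C, fixed with ethanol, and scored microscopically for virus-induced cytopathicity. EC50 is the concentration reducing cytopathicity by 50%.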

Murid betaherpesvirus 1 = test: Antiviral activity against MCMV in mouse C127I cells assessed as reduction of virus-induced cytopathogenicity after 7 days; assay type: functional, organism-based; conditions: Murid betaherpesvirus 1, C127I, 168 h
Procedure, shortened: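 MCMV Smith strain on confluent C127I cells, run as the HCMV assay: 100 PFU/well for 2 h, inoculum removed, then serial compound concentrations in duplicate for 7 days at 37 °C. Cytopathicity was scored microscopically after ethanol fixation. EC50 is the concentration reducing virus-induced cytopathicity by 50%.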

[12] = Cytotoxicity against HEL cells assessed as alteration in cell morphology after 3 days; assay type: cell-based; conditions: human
Procedure, shortened: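 Minimum cytotoxic concentration: the lowest compound concentration causing a microscopically detectable alteration of HEL cell morphology.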

Human alphaherpesvirus 2 = test: Antiviral activity against HSV2; assay type: functional, organism-based
Vaccinia virus = test: Antiviral activity against vaccinia virus; assay type: functional, organism-based; conditions: Orthopoxvirus vaccinia
Human alphaherpesvirus 3 [13] = test: Antiviral activity against thymidine-kinase deficient VZV in HEL cells after 5 days by plaque reduction assay; assay type: functional, organism-based; conditions: Human alphaherpesvirus 3, HEL, 120 h
Procedure, shortened: (§4)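 Plaque reduction on confluent HEL monolayers infected with 20 PFU/well of cell-associated VZV. After 2 h, inoculum was replaced by compound dilutions in duplicate, with infected-untreated controls. After 5 days, cells were fixed and Giemsa-stained and plaques counted. EC50 is the concentration reducing plaque formation by 50% versus untreated control.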

[14] = Cytotoxicity against HEL cells assessed as reduction in cell growth after 3 days; assay type: cell-based; conditions: human
Procedure, shortened: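 HEL cells were seeded at 5 × 10³ cells/well and allowed to proliferate for 24 h. Compound-containing medium was then added at several concentrations for 3 days at 37 °C. Cells were counted with a Coulter counter. CC50, the concentration reducing cell growth by 50% versus untreated controls, was read from plots of cell number (% of control) against concentration.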

Human alphaherpesvirus 3 [15] = test: Antiviral activity against wild-type VZV in HEL cells after 5 days by plaque reduction assay; assay type: functional, organism-based; conditions: Human alphaherpesvirus 3, HEL, 120 h; procedure, shortened: as §4
Human betaherpesvirus 5 [16] = test: Antiviral activity against HCMV Davis in HEL cells assessed as reduction of virus-induced cytopathogenicity after 7 days; assay type: functional, organism-based; conditions: Human betaherpesvirus 5, Davis, 168 h; procedure, shortened: as §3
Human alphaherpesvirus 1 = test: Antiviral activity against HSV1; assay type: functional, organism-based

| Structure (SMILES) | EC50 (Human betaherpesvirus 5 [1]) | EC50 (Human betaherpesvirus 5 [2]) | EC50 (Human betaherpesvirus 5 [3]) | EC50 (Human betaherpesvirus 5 [4]) | EC50 (Human betaherpesvirus 5 [5]) | EC50 (Human betaherpesvirus 5 [6]) | EC50 (Human betaherpesvirus 5 [7]) | EC50 (Human betaherpesvirus 5 [8]) | Activity [9] | Activity (Human betaherpesvirus 5 [10]) | EC50 (Human betaherpesvirus 5 [11]) | EC50 (Murid betaherpesvirus 1) | MCC at 72 h [12] | Activity (Human alphaherpesvirus 2) | Activity (Vaccinia virus) | EC50 (Human alphaherpesvirus 3 [13]) | CC50 at 72 h [14] | EC50 (Human alphaherpesvirus 3 [15]) | EC50 (Human betaherpesvirus 5 [16]) | Activity (Human alphaherpesvirus 1) |
| --- | --- | --- | --- | --- | --- | --- | --- | --- | --- | --- | --- | --- | --- | --- | --- | --- | --- | --- | --- | --- |
| Nc1nc(N)c2ncn(CCOCP(=O)(O)O)c2n1 [PMEDAP] | 38 µg/mL (≈ 132 µM) | 44 µg/mL (≈ 153 µM) | 5.2 µg/mL (≈ 18 µM) | 6.7 µg/mL (≈ 23.2 µM) | 1.6 µg/mL (≈ 5.55 µM) | 2.8 µg/mL (≈ 9.72 µM) | 12 µg/mL (≈ 41.6 µM) | 26 µg/mL (≈ 90.2 µM) | – | – | – | – | – | – | – | – | – | – | – | – |
| Nc1ncnc2c1ncn2C[C@@H](CO)OCP(=O)(O)O | 0.081 µg/mL (≈ 0.267 µM) | 0.11 µg/mL (≈ 0.363 µM) | 3.3 µg/mL (≈ 10.9 µM) | 2.3 µg/mL (≈ 7.59 µM) | 2 µg/mL (≈ 6.6 µM) | 6.2 µg/mL (≈ 20.4 µM) | 1.2 µg/mL (≈ 3.96 µM) | 0.91 µg/mL (≈ 3 µM) | – | – | – | – | – | – | – | – | – | – | – | – |
| O=C(O)P(=O)(O)O [FOSCARNET] | 37 µg/mL (≈ 294 µM) | 135 µg/mL (≈ 1070 µM) | 14 µg/mL (≈ 111 µM) | 29 µg/mL (≈ 230 µM) | 17 µg/mL (≈ 135 µM) | 35 µg/mL (≈ 278 µM) | 31 µg/mL (≈ 246 µM) | 34 µg/mL (≈ 270 µM) | Active | – | – | – | – | – | – | – | – | – | – | – |
| Nc1nc2c(ncn2COCCO)c(=O)[nH]1 [ACYCLOVIR] | 130 µg/mL (≈ 577 µM) | 173 µg/mL (≈ 768 µM) | 12 µg/mL (≈ 53.3 µM) | 7.7 µg/mL (≈ 34.2 µM) | 4.8 µg/mL (≈ 21.3 µM) | 7.9 µg/mL (≈ 35.1 µM) | 22 µg/mL (≈ 97.7 µM) | 91 µg/mL (≈ 404 µM) | – | – | – | – | – | – | – | – | – | – | – | – |
| Cc1cn([C@@H]2O[C@H](CO[Si](C)(C)C(C)(C)C(C)C)[C@@]3(OS(=O)(=O)C=C3NC(=O)NC(=O)c3ccccc3)[C@H]2O[Si](C)(C)C(C)(C)C(C)C)c(=O)n(C)c1=O | 2.7 µg/mL (≈ 3.35 µM) | 2.7 µg/mL (≈ 3.35 µM) | 2.6 µg/mL (≈ 3.22 µM) | 2.9 µg/mL (≈ 3.59 µM) | 3.3 µg/mL (≈ 4.09 µM) | 5.6 µg/mL (≈ 6.94 µM) | 5.7 µg/mL (≈ 7.06 µM) | 5.5 µg/mL (≈ 6.81 µM) | – | inactive | 1.2 µM | 0.54 µM | ≥ 100 µM | inactive | inactive | 11 µM | > 50 µM | 11 µM | 1.5 µM | inactive |
| Cc1cn([C@@H]2O[C@H](CO[Si](C)(C)C(C)(C)C)[C@@]3(OS(=O)(=O)C=C3NC(=O)NC(=O)c3ccccc3)[C@H]2O[Si](C)(C)C(C)(C)C)c(=O)n(C)c1=O | – | – | – | – | – | – | – | – | – | inactive | 11 µM | – | ≥ 80 µM | – | – | – | > 200 µM | – | 2.4 µM | – |
